Data: ChEMBL document CHEMBL1134677, “Synthesis and biological evaluation of a novel series of furans: ligands selective for estrogen receptor alpha” (J Med Chem, 2001)

Key:
[1] = test system: Estrogen receptor (Ovis aries); test: Relative binding affinity (RBA) for ER alpha using lamb uterine cytosol determined by a competitive radiometric binding assay using 10 nM [3H]estradiol as the radioligand; conditions: Uterus
[2] = target: Estrogen receptor beta (Homo sapiens) (UniProt Q92731); test: Relative binding affinity towards estrogen receptor 2 determined by a competitive radiometric binding assay using 10 nM [3H]estradiol as the radioligand
Sequence of Estrogen receptor beta (Homo sapiens) (Q92731 whole entry): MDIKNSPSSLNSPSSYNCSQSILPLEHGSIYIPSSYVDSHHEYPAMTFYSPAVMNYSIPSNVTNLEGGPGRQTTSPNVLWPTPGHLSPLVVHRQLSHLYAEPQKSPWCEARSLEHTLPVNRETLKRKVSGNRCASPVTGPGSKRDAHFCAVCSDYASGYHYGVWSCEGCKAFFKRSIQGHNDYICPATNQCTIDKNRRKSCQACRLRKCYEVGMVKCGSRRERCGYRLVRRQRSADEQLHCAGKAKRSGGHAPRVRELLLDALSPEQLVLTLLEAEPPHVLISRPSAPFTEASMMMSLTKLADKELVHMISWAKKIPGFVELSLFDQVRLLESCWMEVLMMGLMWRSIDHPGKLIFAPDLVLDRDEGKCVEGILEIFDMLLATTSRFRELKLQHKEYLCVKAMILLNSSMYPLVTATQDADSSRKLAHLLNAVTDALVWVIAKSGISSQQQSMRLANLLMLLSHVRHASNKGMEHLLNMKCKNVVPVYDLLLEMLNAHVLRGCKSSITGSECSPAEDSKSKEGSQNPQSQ
Summary of the method: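 Competitive radiometric binding with purified human ERβ and 10 nM [3H]estradiol tracer. Hydroxylapatite captured the bound complex. Incubation was at 0 °C for 18–24 h. Competitors were dissolved in 1:1 DMF:TEA. RBA is relative to estradiol (100%). Duplicate independent experiments were run, with CV <0.3.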

[3] = target: T1, Estrogen receptor (Homo sapiens) (UniProt P03372); test: Relative binding affinity (RBA) for ER alpha (Estrogen receptor alpha) determined by a competitive radiometric binding assay using 10 nM [3H]estradiol as the radioligand
T1 sequence (whole entry): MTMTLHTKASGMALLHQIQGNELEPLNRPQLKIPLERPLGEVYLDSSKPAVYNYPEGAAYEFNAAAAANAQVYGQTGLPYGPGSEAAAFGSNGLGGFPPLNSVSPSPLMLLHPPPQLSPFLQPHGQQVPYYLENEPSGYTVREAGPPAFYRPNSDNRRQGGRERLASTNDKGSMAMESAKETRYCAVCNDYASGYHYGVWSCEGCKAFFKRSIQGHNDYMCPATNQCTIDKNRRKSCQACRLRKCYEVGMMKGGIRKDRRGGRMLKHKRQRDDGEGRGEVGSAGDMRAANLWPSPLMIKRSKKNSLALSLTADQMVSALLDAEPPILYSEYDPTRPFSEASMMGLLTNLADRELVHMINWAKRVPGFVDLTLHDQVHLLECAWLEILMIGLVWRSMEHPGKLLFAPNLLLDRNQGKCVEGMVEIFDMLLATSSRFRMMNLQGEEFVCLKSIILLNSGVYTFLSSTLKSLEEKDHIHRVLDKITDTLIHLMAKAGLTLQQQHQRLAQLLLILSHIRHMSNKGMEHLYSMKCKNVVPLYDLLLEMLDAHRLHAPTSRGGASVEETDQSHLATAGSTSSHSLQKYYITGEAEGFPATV
Summary of the method: (§1)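 Competitive radiometric binding with purified human ERα and 10 nM [3H]estradiol tracer. Bound receptor–ligand complex was adsorbed on hydroxylapatite. Incubation was at 0 °C for 18–24 h. Unlabeled competitors were dissolved in 1:1 DMF:TEA. RBA is expressed relative to estradiol (100%). Duplicate separate experiments were run, with CV <0.3.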

[4] = target: T1, Estrogen receptor (Homo sapiens); test: Relative binding affinity for Estrogen receptor alpha compared 10 nM [3H]estradiol
Summary of the method: as §1

SMILES | relative binding affinity (RBA) [1] | relative binding affinity (RBA) [2] | relative binding affinity (RBA) [3] | relative binding affinity (RBA) [4]
Oc1ccc(-c2oc(-c3ccc(O)cc3)c(-c3ccc(O)cc3)c2-c2ccc(O)cc2)cc1 | 0.84 | 0.25 | 8.7 | –
CCc1c(-c2ccccc2)oc(-c2ccc(O)cc2)c1-c1ccc(O)cc1 | 0.45 | 4.5 | 14.8 | –
Cc1c(-c2ccc(O)cc2)oc(-c2ccc(O)cc2)c1-c1ccc(O)cc1 | 2.9 | 0.62 | 40 | –
Oc1ccc(-c2cc(-c3ccc(O)cc3)c(-c3ccccc3)s2)cc1 | 0.04 | – | – | –
CCc1c(-c2ccc(O)cc2)oc(-c2ccccc2)c1-c1ccccc1 | 0.44 | 3.4 | 10.8 | –
CC(C)Cc1c(-c2ccc(O)cc2)nn(-c2ccc(O)cc2)c1-c1ccc(O)cc1 | – | 0.89 | – | 75
CCCc1c(-c2ccc(O)cc2)oc(-c2ccc(O)cc2)c1-c1ccc(O)cc1 | 3.6 | 1.8 | 100 | –
CCc1c(-c2ccccc2)oc(-c2ccccc2)c1-c1ccc(O)cc1 | 0.02 | 0.07 | 0.15 | –

Continued, values first:

relative binding affinity (RBA) [1] | relative binding affinity (RBA) [2] | relative binding affinity (RBA) [3] | relative binding affinity (RBA) [4] | SMILES
4.6 | 7.1 | 82 | – | CCc1c(-c2ccc(O)cc2)oc(-c2ccccc2)c1-c1ccc(O)cc1
0.1 | 2 | 6.8 | – | CCc1c(-c2ccccc2)oc(-c2ccc(O)cc2)c1-c1ccccc1
– | – | – | 49 | CCCc1c(-c2ccc(O)cc2)nn(-c2ccc(O)cc2)c1-c1ccc(O)cc1
0.03 | – | – | – | Oc1ccc(-c2cc(-c3ccccc3)c(-c3ccc(O)cc3)s2)cc1
6.5 | – | 140 | – | CCc1c(-c2ccc(O)cc2)oc(-c2ccc(O)cc2)c1-c1ccc(O)cc1
3.6 | 15 | 140 | – | CCCc1c(-c2ccc(O)cc2)oc(-c2ccccc2)c1-c1ccc(O)cc1
0.7 | 3 | 16.5 | – | CCc1c(-c2ccc(O)cc2)oc(-c2ccc(O)cc2)c1-c1ccccc1
0.04 | – | – | – | Oc1ccc(-c2cc(-c3ccc(O)cc3)c(-c3ccccc3)o2)cc1
1.3 | 3.9 | 21 | – | CCCCc1c(-c2ccc(O)cc2)oc(-c2ccc(O)cc2)c1-c1ccc(O)cc1
0.5 | – | – | – | CCc1c(-c2ccc(O)cc2)cc(-c2ccccc2)n1-c1ccc(O)cc1
0.13 | – | – | – | Oc1ccc(-c2cc(-c3ccccc3)c(-c3ccc(O)cc3)o2)cc1
